From ChEMBL document CHEMBL3272346, “Vinyl ethers of choline and congeners” (1976)
The source made the active and inactive calls. The calls are words filed in the database; no cut-off is given here.

Tests used:
[1] = tested on: Canis familiaris; test: Increase in blood pressure in hexamethonium bromide-pretreated anesthetized dog at 0.3 to 0.6 mg/kg; assay type: functional, organism-based; conditions: Canis lupus familiaris
Summary of the method: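 In atropine sulfate-pretreated (0.5 mg/kg) anesthetized dogs, compounds were given intravenously at 0.3 and 0.6 mg/kg. Femoral arterial pressor responses were measured after pretreatment with hexamethonium bromide, 10 mg/kg, given intravenously.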

[2] = species: Cavia porcellus; test: Agonist activity at muscarinic acetylcholine receptor in guinea pig ileum assessed as muscle contraction at 2.5 to 10 ng/ml relative to acetylcholine
[3] = species: Cavia porcellus; test: […] at muscarinic acetylcholine receptor in guinea pig ileum assessed as muscle contraction in presence of 0.2 mg/l atropine sulfate; assay type: tissue-based
Summary of the method: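 Contractions of a guinea pig ileum segment (animals 300-600 g, tissue taken just before the ileocecal valve) were evoked by added drug. Atropine sulfate was present at 0.2 mg/l to test antagonism of the responses.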

[4] = tested on: Canis familiaris; test: Increase in blood pressure in atropine sulfate-pretreated anesthetized dog at 0.3 to 0.6 mg/kg relative to acetylcholine; assay type: functional, Canis lupus familiaris; conditions: dose mg/kg 0.3-0.6
Summary of the method: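 Dogs were pretreated with atropine sulfate (0.5 mg/kg) and given compounds or acetylcholine at 0.3 and 0.6 mg/kg, rapidly into the right femoral vein in randomized order. Pressor responses were recorded from the left femoral artery by transducer. Relative potencies with 95% confidence intervals were calculated by Finney's method on molar cation amounts.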

[5] = tested on: Canis familiaris; test: Decrease in blood pressure in dog at 1 to 4 ug/kg relative to acetylcholine
[6] = tested on: Canis familiaris; test: Increase in blood pressure in dog at 0.2 mg/kg; assay type: functional, organism-based; design: dose 0.2 mg/kg; conditions: Canis lupus familiaris
Summary of the method: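 Dogs anesthetized with barbital sodium (250 mg/kg) and pretreated with atropine sulfate (0.5 mg/kg). Agents given rapidly into the right femoral vein in randomized order. Left femoral arterial pressure recorded by transducer. Pressor responses were also tested after intravenous hexamethonium bromide pretreatment (10 mg/kg). Potency is relative to acetylcholine, computed on molar cation amounts by Finney's method with 95% confidence intervals.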

[7] = tested on: Canis familiaris; test: Increase in blood pressure in atropine sulfate-pretreated anesthetized dog at 2 mg/kg; assay type: functional, organism-based; design: dose 2 mg/kg; conditions: Canis lupus familiaris

Row | SMILES | Activity [1] | fold change (FC) [2] | Activity [3] | fold change (FC) [4] | fold change (FC) [5] | Activity [6] | Activity [7]
1 | CCOCC[N+](C)(C)C.[I-] | inactive | 0.15 | inactive | 0.9 | 1.03 | – | –
2 | C=COCC[N+](C)(C)C.[I-] | inactive | 0.09 | inactive | 1.93 | 1.13 | – | –
3 | CN1C2CCC1CC(OC(=O)C(CO)c1ccccc1)C2 (centres undefined) | – | – | – | – | – | Active | –
4 | C=COCC(C)[N+](C)(C)C.[I-] (racemic) | inactive | 0.001 | inactive | 3.74 | 0.06 | – | –
5 | C=COC(C)C[N+](C)(C)C.[I-] (racemic) | – | 0.02 | inactive | – | 0.74 | – | inactive
6 | CCOCC(C)[N+](C)(C)C.[I-] (racemic) | inactive | 0.003 | inactive | 1.13 | 0.08 | – | –
7 | CCOC(C)C[N+](C)(C)C.[I-] (racemic) | – | 0.03 | inactive | – | 0.64 | – | inactive
